Laboratory results as given in ChEMBL document CHEMBL1155465, “"Viologen" dendrimers as antiviral agents: the effect of charge number and distance” (J Med Chem, 2010).
≈ marks a conversion by molar mass, not a printed value. Calls of active or inactive are those of the source. The rule behind the calls is not given here.

Experiments:
[1] = system: Human alphaherpesvirus 1; experiment: Antiviral activity against TK-deficient acyclovir-resistant HSV1 KOS infected in human E6SM cell assessed as inhibition of virus-induced cytopathicity; format: functional, organism-based; conditions: Human alphaherpesvirus 1, KOS
[2] = system: Human immunodeficiency virus 1; experiment: Antiviral activity against HIV1 3B infected in human PBMC assessed as inhibition of viral p24 antigen production by ELISA; format: functional, organism-based; conditions: Human immunodeficiency virus 1, 3B
Procedure, shortened: (§1)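 PBMCs infected with HIV-1 IIIB and cultured with a range of compound concentrations. EC50 is 50% inhibition of supernatant p24 core antigen (ELISA) relative to drug-free culture. CC50 is 50% reduction in cell viability. SI = CC50/EC50. Mean ± SD of ≥2 experiments.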

[3] = system: Reovirus sp.; experiment: Antiviral activity against Reovirus infected in african green monkey Vero cells assessed as inhibition of virus-induced cytopathicity; format: functional, organism-based
[4] = system: Vesicular stomatitis virus; experiment: Antiviral activity against VSV infected in human HeLa cell assessed as inhibition of virus-induced cytopathicity; format: functional, organism-based
[5] = system: Vaccinia virus; experiment: Antiviral activity against Vaccina virus infected in human E6SM cell assessed as inhibition of virus-induced cytopathicity; format: functional, organism-based; conditions: Orthopoxvirus vaccinia
[6] = system: Human alphaherpesvirus 1; experiment: Antiviral activity against HSV1 KOS infected in human E6SM cell assessed as inhibition of virus-induced cytopathicity; format: functional, organism-based; conditions: Human alphaherpesvirus 1, KOS
[7] = Cytotoxicity against human HeLa cells by MTT assay; format: cell-based
[8] = system: Human immunodeficiency virus 2; experiment: Antiviral activity against HIV2 ROD infected in human MT4 cells after 5 days by MTT assay; format: functional, organism-based; conditions: Human immunodeficiency virus 2, ISOLATE ROD, MT4, 120 h
Procedure, shortened: (§2)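 MT-4 cells in RPMI 1640 with 10% heat-inactivated FCS, 2 mM L-glutamine, 0.1% bicarbonate and gentamicin, seeded at 6 × 10⁵ cells/mL final with virus or mock infection. Viability read by MTT after 5 days at 540 and 690 nm, using the median OD of three wells. CC50 is 50% loss of mock-infected OD540. EC50 is 50% inhibition of virus-induced CPE. SI = CC50/EC50. Mean ± SD of ≥2 experiments.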

[9] = Cytotoxicity against human MT4 cells after 5 days by MTT assay; format: cell-based; procedure, shortened: as §2
[10] = system: Simian immunodeficiency virus; experiment: Antiviral activity against SIV MAC251 infected in human MT4 cells after 5 days by MTT assay; format: functional, organism-based; conditions: MAC251, MT4, 120 h; procedure, shortened: as §2
[11] = Cytotoxicity against human PBMC after 5 days by MTT assay; format: cell-based; procedure, shortened: as §1
[12] = system: Respiratory syncytial virus; experiment: Antiviral activity against RSV infected in human HeLa cell assessed as inhibition of virus-induced cytopathicity; format: functional, organism-based
[13] = system: Sindbis virus; experiment: Antiviral activity against Sindbis virus infected in african green monkey Vero cells assessed as inhibition of virus-induced cytopathicity; format: functional, organism-based
[14] = system: Human immunodeficiency virus 1; experiment: Antiviral activity against HIV1 3B infected in human MT4 cells after 5 days by MTT assay; format: functional, organism-based; conditions: Human immunodeficiency virus 1, 3B, MT4, 120 h; procedure, shortened: as §2
[15] = system: Human respirovirus 3; experiment: Antiviral activity against Parainfluenza virus 3 infected in african green monkey Vero cells assessed as inhibition of virus-induced cytopathicity; format: functional, organism-based; conditions: Human respirovirus 3, Vero
[16] = system: Punta Toro virus; experiment: Antiviral activity against Punta Toro virus infected in african green monkey Vero cells assessed as inhibition of virus-induced cytopathicity; format: functional, organism-based
[17] = Selectivity index, ratio of CC50 for human MT4 cells to EC50 for HIV1 3B; format: toxicity, cell-based; conditions: read-out: Ratio CC50/EC50; procedure, shortened: as §2
[18] = system: Human alphaherpesvirus 2; experiment: Antiviral activity against HSV2 G infected in human E6SM cell assessed as inhibition of virus-induced cytopathicity; format: functional, organism-based; conditions: Human alphaherpesvirus 2, strain G
[19] = Selectivity index, ratio of CC50 for human PBMC to EC50 for HIV1 3B; procedure, shortened: as §1
[20] = system: Human immunodeficiency virus; experiment: Antiviral activity against HIV SO6141 infected in human MT4 cells after 5 days by MTT assay; format: functional, organism-based; conditions: Human immunodeficiency virus 1, SO6141, MT4, 120 h; procedure, shortened: as §2
[21] = system: Vesicular stomatitis virus; experiment: Antiviral activity against VSV infected in human E6SM cell assessed as inhibition of virus-induced cytopathicity; format: functional, organism-based
[22] = Cytotoxicity against african green monkey Vero cells by MTT assay; format: cell-based; conditions: chlorocebus sabaeus
[23] = Cytotoxicity against human E6SM cells by MTT assay; format: cell-based
[24] = system: Human immunodeficiency virus 1; experiment: Antiviral activity against HIV1 NL4-3 pseudotyped with VSV-G envelope infected in human C8166 cells assessed as inhibition of GFP expression after 48 hrs by flow cytometry; format: functional, organism-based
Procedure, shortened: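 VSV-G-pseudotyped (env-deficient) GFP-encoding NL4.3 taken from transfection supernatant at 60 h and clarified at 450g for 10 min. Used to infect 3 × 10⁴ C8166 cells (RPMI 1640, 10% FCS) with graded compound concentrations. GFP expression read by flow cytometry 48 h post-infection, with the no-compound infection control set as 100%.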

Structure (SMILES) | EC50 [1] | EC50 [3] | EC50 [4] | EC50 [5] | EC50 [6] | MCC [7] | EC50 [8] | CC50 at 120 h [9] | EC50 [10] | EC50 [12] | EC50 [13] | EC50 [14] | EC50 [15] | EC50 [16] | selectivity ratio [17] | EC50 [18] | EC50 [20] | EC50 [21] | MCC [22] | MCC [23] | also measured
CC[n+]1ccc(-c2cc[n+](Cc3cc(C[n+]4ccc(-c5cc[n+](CC)cc5)cc4)cc(C[n+]4ccc(-c5cc[n+](Cc6cc(C[n+]7ccc(-c8cc[n+](Cc9cc(C[n+]%10ccc(-c%11cc[n+](CC)cc%11)cc%10)cc(C[n+]%10ccc(-c%11cc[n+](CC)cc%11)cc%10)c9)cc8)cc7)cc(-[n+]7ccc(-c8cc[n+](-c9cc(C[n+]%10ccc(-c%11cc[n+](Cc%12cc(C[n+]%13ccc(-c%14cc[n+](CC)cc%14)cc%13)cc(C[n+]%13ccc(-c%14cc[n+](CC)cc%14)cc%13)c%12)cc%11)cc%10)cc(C[n+]%10ccc(-c%11cc[n+](Cc%12cc(C[n+]%13ccc(-c%14cc[n+](CC)cc%14)cc%13)cc(C[n+]%13ccc(-c%14cc[n+](CC)cc%14)cc%13)c%12)cc%11)cc%10)c9)cc8)cc7)c6)cc5)cc4)c3)cc2)cc1.F[P-](F)(F)(F)(F)F.F[P-](F)(F)(F)(F)F.F[P-](F)(F)(F)(F)F.F[P-](F)(F)(F)(F)F.F[P-](F)(F)(F)(F)F.F[P-](F)(F)(F)(F)F.F[P-](F)(F)(F)(F)F.F[P-](F)(F)(F)(F)F.F[P-](F)(F)(F)(F)F.F[P-](F)(F)(F)(F)F.F[P-](F)(F)(F)(F)F.F[P-](F)(F)(F)(F)F.F[P-](F)(F)(F)(F)F.F[P-](F)(F)(F)(F)F.F[P-](F)(F)(F)(F)F.F[P-](F)(F)(F)(F)F.F[P-](F)(F)(F)(F)F.F[P-](F)(F)(F)(F)F.F[P-](F)(F)(F)(F)F.F[P-](F)(F)(F)(F)F.F[P-](F)(F)(F)(F)F.F[P-](F)(F)(F)(F)F.F[P-](F)(F)(F)(F)F.F[P-](F)(F)(F)(F)F.F[P-](F)(F)(F)(F)F.F[P-](F)(F)(F)(F)F | 30 µg/mL | > 50 µg/mL | > 50 µg/mL | > 50 µg/mL | 6 µg/mL | > 50 µg/mL | 9.82 µM | > 18.6 µM | ≥ 0.49 µM | 50 µg/mL | > 50 µg/mL | 1.4 µM | > 50 µg/mL | > 50 µg/mL | 13.3 | 50 µg/mL | 1.23 µM | > 50 µg/mL | > 50 µg/mL | > 50 µg/mL | EC50 [2]: > 0.52 µg/mL; CC50 at 120 h [11]: 0.52 µg/mL; Ratio CC50/EC50 [19]: <1
c1cc(CN2CCCNCCNCCCNCC2)ccc1CN1CCCNCCNCCCNCC1 |  |  |  |  |  |  |  |  |  |  |  |  |  |  |  |  |  |  |  |  | inhibition [24]: inactive
BrCC[n+]1ccc(-c2cc[n+](CCBr)cc2)cc1 |  |  |  |  |  |  | > 20.6 µM | 20.6 µM | > 20.6 µM |  |  | 5.88 µM |  |  | 3.5 |  |  |  |  |  | 
O=c1[nH]c(=O)n([C@H]2C[C@H](O)[C@@H](CO)O2)cc1/C=C/Br [BRIVUDINE] | > 400 µg/mL | > 400 µg/mL | > 400 µg/mL | 9.6 µg/mL (≈ 28.8 µM) | 0.384 µg/mL (≈ 1.15 µM) | > 400 µg/mL |  |  |  | > 400 µg/mL | > 400 µg/mL |  | > 400 µg/mL | > 400 µg/mL |  | 80 µg/mL (≈ 240 µM) |  | > 400 µg/mL | > 400 µg/mL | > 400 µg/mL | 
CC[n+]1ccc(-c2cc[n+](Cc3cc(C[n+]4ccc(-c5cc[n+](CC)cc5)cc4)cc(-[n+]4ccc(-c5cc[n+](-c6cc(C[n+]7ccc(-c8cc[n+](CC)cc8)cc7)cc(C[n+]7ccc(-c8cc[n+](CC)cc8)cc7)c6)cc5)cc4)c3)cc2)cc1.F[P-](F)(F)(F)(F)F.F[P-](F)(F)(F)(F)F.F[P-](F)(F)(F)(F)F.F[P-](F)(F)(F)(F)F.F[P-](F)(F)(F)(F)F.F[P-](F)(F)(F)(F)F.F[P-](F)(F)(F)(F)F.F[P-](F)(F)(F)(F)F.F[P-](F)(F)(F)(F)F.F[P-](F)(F)(F)(F)F | 30 µg/mL | > 50 µg/mL | > 50 µg/mL | > 50 µg/mL | 6 µg/mL | > 50 µg/mL | > 49 µM | > 49 µM | > 49 µM | 50 µg/mL | > 50 µg/mL | 1.01 µM | > 50 µg/mL | > 50 µg/mL | 48.5 | 50 µg/mL | > 49 µM | > 50 µg/mL | > 50 µg/mL | > 50 µg/mL | EC50 [2]: 0.79 µg/mL; CC50 at 120 h [11]: 26.8 µg/mL; Ratio CC50/EC50 [19]: 34
OCC[n+]1ccc(-c2cc[n+](Cc3cc(C[n+]4ccc(-c5cc[n+](CCO)cc5)cc4)cc(C[n+]4ccc(-c5cc[n+](CCO)cc5)cc4)c3)cc2)cc1 |  |  |  |  |  |  | > 104 µM | > 104 µM | 37.7 µM |  |  | 33.3 µM |  |  | 3.11 |  | > 104 µM |  |  |  | 
C[n+]1ccc(-c2cc[n+](CBr)cc2)cc1 |  |  |  |  |  |  | > 5.1 µM | 5.1 µM |  |  |  | > 5.1 µM |  |  | < 1 |  |  |  |  |  | 
NC(=O)c1ncn([C@@H]2O[C@H](CO)[C@@H](O)[C@H]2O)n1 [RIBAVIRIN] | > 400 µg/mL | 80 µg/mL (≈ 328 µM) | 48 µg/mL (≈ 197 µM) | 48 µg/mL (≈ 197 µM) | > 400 µg/mL | > 400 µg/mL |  |  |  |  | > 400 µg/mL |  |  |  |  | > 400 µg/mL |  | > 400 µg/mL | > 400 µg/mL | > 400 µg/mL | 
